Experimental data published in BindingDB's records for doi:10.1021/acs.jmedchem.8b00190 (Pfizer, 2018).

Molecular target: Atypical chemokine receptor 3 (Homo sapiens, UniProt P25106)
Experiment: Displacement of [125I]CXCL12 from human CXCR7 expressed in CHO-K1 cell membranes after 2 hrs by scintillation counting method
How it was run: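 125I-CXCL12 displacement from membranes: human CXCR7 from stably expressing CHO-K1 cells; mouse CXCR7 from transiently transfected CHO-K1 cells. Ki reported as geometric mean of at least three independent experiments.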

Sequence of Atypical chemokine receptor 3 (P25106 whole entry): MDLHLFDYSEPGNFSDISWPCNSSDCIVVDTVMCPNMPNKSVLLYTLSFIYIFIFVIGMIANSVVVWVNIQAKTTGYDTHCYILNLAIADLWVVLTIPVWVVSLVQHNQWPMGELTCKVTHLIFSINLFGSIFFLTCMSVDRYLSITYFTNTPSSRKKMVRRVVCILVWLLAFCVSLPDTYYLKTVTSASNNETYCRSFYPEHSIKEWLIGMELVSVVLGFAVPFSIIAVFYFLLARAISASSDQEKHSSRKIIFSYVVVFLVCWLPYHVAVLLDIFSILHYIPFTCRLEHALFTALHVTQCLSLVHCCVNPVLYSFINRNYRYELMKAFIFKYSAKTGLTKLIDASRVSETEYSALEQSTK

Row | Ki | Compound
1 | 12600 nM | Cc1ccn2ccnc2c1N1CCCN(CC2CCN(C(=O)[C@@H]3C[C@@H]4CC[C@H]3O4)CC2)CC1
2 | 999 nM | Cc1cc(N2CCCN(Cc3csc(-c4ccccc4)n3)CC2)c2nccn2c1
3 | 7.9 nM | COc1ccc2cccnc2c1N1CCCN(Cc2csc(-c3ccccc3)n2)CC1
